Each structure is given as a SMILES string.

For test [1], the target named is T1, Sodium-dependent serotonin transporter (Homo sapiens, UniProt P31645). The test can be described thus: Inhibition of [3H] serotonin uptake into human SERT expressed in HEK293 cells. The class given is functional, cell-based. In a few lines: (§1)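 Confluent HEK293 cells expressing hDAT or hSERT, scraped into Krebs-HEPES. Preincubated 10 min at 25°C with compound (0.1% DMSO final). Uptake started with [3H]dopamine or [3H]serotonin (20 nM final) and stopped after 10 min by filtration on PEI-soaked GF/C filters. Non-specific uptake: 5 µM mazindol (DAT) or 5 µM imipramine (SERT). IC50 from triplicate 6-concentration curves, 2–3 independent determinations.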

Test [2] concerns the target T2, Sodium-dependent noradrenaline transporter (Homo sapiens, UniProt P23975). The test can be described thus: Displacement of [125I]RTI-55 from human NET expressed in HEK293 cells. It is filed as cell-based. In general terms: Loss of bound radioactivity is the signal in a displacement assay; it reports binding, not function.
The target in test [3] is T1, Sodium-dependent serotonin transporter. Briefly: Displacement of [125I]RTI-55 from human SERT expressed in HEK293 cells. It is filed as cell-based. In a few lines:
(§2)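 Membranes from HEK293 cells expressing hDAT or hSERT, grown to 80% confluence, lysed in 2 mM HEPES/1 mM EDTA, spun and resuspended in 0.32 M sucrose. About 10–15 µg protein preincubated 10 min with compound in Krebs-HEPES pH 7.4 (0.1% DMSO final). Filtered on GF/C. Non-specific binding: 5 µM mazindol (DAT) or 5 µM imipramine (SERT). Duplicates, 2–3 experiments, IC50 converted to Ki by Cheng-Prusoff.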

The target of test [4] is T3, 5-hydroxytryptamine receptor 1A (Homo sapiens, UniProt P08908).
T3 sequence (P08908 whole entry): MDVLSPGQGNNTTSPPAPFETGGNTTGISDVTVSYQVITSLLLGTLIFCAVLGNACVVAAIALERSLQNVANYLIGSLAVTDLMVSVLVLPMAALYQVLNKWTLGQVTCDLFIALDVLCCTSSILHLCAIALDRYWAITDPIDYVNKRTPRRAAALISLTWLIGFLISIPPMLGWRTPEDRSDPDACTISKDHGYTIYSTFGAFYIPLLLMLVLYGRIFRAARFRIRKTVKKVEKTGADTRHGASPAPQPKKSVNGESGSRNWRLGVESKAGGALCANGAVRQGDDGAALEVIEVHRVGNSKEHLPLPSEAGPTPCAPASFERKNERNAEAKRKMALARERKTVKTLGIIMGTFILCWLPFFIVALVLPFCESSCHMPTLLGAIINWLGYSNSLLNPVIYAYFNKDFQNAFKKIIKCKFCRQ
Briefly: Inhibitory activity against 5HT1A.

Test [5] addresses T4, Sodium-dependent dopamine transporter (Homo sapiens, UniProt Q01959). Briefly: Inhibition of [3H] dopamine uptake into human DAT expressed in HEK293 cells. It is filed as functional, cell-based. In a few lines:
as §1

The target of test [6] is D(2) dopamine receptor (Homo sapiens, UniProt P14416). The test can be described thus: Inhibitory activity against dopamine D2.
Test [7] has as its target 5-hydroxytryptamine receptor 1B (Homo sapiens, UniProt P28222). The test can be described thus: Inhibitory activity against 5HT1B.
The target in test [8] is D(1A) dopamine receptor (Homo sapiens, UniProt P21728). The test can be described thus: Inhibitory activity against dopamine D1.
Test [9] addresses D(3) dopamine receptor (Homo sapiens, UniProt P35462). Briefly: Inhibitory activity against dopamine D3.
The target in test [10] is T4, Sodium-dependent dopamine transporter. The test can be described thus: Displacement of [125I]RTI-55 from human DAT expressed in HEK293 cells. It is filed as cell-based. In short, it runs like this: as §2
Test [11] addresses T5, 5-hydroxytryptamine receptor 2C (Homo sapiens, UniProt P28335).
T5 sequence (P28335 whole entry): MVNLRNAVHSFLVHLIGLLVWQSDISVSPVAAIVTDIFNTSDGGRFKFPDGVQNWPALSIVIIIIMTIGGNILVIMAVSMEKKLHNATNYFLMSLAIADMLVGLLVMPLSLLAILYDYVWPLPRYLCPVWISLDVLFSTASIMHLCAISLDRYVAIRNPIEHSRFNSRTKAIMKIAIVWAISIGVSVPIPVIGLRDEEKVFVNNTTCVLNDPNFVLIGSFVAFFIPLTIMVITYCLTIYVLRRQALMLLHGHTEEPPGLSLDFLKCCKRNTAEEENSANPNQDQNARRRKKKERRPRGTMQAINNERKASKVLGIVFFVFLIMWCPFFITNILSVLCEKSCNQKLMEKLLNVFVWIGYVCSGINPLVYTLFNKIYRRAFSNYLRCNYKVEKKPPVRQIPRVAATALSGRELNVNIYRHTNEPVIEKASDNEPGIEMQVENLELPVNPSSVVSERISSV
The test can be described thus: Inhibitory activity against 5HT1C.

Test [12] deals with T2, Sodium-dependent noradrenaline transporter. Briefly: Inhibition of [3H] norepinephrine uptake into human NET expressed in HEK293 cells. The class given is functional, cell-based.

Chain of D(2) dopamine receptor (P14416 whole entry): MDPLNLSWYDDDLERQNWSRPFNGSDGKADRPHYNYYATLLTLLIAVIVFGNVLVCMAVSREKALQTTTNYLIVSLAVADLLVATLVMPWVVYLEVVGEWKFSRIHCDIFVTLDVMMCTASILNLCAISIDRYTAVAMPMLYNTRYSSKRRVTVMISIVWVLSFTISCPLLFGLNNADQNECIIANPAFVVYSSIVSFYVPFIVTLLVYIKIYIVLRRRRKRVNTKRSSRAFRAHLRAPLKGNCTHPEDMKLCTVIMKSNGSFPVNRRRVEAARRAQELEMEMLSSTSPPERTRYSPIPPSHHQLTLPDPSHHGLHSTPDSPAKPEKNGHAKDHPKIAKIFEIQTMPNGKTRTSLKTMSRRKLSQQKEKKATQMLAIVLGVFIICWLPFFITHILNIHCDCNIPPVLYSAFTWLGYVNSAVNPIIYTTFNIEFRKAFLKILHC
T4 sequence (Q01959 whole entry): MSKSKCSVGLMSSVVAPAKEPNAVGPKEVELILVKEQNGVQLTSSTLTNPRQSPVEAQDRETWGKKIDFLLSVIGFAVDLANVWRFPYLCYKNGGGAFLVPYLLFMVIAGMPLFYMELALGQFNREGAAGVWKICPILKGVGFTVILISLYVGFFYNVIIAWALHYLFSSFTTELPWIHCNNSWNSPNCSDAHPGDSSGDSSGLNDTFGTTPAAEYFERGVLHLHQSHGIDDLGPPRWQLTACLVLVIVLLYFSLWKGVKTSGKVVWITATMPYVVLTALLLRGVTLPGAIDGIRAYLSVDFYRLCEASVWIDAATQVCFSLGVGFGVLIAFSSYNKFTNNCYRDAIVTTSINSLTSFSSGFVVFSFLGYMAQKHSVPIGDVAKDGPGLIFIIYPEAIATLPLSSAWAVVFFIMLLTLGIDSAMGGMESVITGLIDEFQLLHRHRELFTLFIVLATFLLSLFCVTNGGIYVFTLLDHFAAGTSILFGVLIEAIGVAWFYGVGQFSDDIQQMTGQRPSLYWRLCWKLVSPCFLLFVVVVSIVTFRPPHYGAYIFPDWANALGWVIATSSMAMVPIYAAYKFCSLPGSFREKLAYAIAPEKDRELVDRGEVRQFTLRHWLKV
Chain of D(1A) dopamine receptor (P21728 whole entry): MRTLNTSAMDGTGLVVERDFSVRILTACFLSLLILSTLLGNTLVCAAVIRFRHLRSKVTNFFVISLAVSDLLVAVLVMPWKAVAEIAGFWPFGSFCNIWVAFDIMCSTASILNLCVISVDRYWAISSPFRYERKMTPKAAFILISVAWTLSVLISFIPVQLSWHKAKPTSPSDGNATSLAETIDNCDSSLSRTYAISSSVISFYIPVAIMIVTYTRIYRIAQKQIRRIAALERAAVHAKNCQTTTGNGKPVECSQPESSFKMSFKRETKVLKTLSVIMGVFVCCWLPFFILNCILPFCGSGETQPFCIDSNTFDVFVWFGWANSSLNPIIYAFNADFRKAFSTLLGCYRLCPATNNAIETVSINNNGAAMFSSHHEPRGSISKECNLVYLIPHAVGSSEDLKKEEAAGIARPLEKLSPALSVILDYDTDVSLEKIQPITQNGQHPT
T1 sequence (P31645 whole entry): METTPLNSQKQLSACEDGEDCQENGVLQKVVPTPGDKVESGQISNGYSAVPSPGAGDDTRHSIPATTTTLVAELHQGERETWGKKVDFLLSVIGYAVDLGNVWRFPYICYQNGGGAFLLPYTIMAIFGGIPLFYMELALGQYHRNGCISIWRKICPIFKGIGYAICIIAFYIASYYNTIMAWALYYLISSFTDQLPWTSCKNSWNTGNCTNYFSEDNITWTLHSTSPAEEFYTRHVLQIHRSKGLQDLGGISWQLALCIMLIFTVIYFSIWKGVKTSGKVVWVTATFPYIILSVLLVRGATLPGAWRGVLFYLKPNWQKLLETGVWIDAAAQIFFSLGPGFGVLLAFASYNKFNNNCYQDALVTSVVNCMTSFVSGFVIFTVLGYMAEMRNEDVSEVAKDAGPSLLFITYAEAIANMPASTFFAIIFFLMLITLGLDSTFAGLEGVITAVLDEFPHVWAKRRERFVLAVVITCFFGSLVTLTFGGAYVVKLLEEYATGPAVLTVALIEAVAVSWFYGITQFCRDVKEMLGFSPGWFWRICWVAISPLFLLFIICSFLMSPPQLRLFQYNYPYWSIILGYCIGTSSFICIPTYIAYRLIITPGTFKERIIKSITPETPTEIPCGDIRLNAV
Chain of D(3) dopamine receptor (P35462 whole entry): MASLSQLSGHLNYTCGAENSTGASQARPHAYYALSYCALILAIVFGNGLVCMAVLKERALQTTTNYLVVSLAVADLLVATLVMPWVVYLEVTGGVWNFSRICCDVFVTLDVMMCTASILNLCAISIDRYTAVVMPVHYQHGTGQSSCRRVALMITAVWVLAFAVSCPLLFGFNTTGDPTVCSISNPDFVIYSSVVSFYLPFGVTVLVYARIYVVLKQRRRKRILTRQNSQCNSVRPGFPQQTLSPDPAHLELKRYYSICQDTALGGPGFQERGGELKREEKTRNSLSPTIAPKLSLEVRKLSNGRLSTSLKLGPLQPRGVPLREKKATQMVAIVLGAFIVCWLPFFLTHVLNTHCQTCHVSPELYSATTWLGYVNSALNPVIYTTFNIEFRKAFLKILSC
T2 sequence (P23975 whole entry): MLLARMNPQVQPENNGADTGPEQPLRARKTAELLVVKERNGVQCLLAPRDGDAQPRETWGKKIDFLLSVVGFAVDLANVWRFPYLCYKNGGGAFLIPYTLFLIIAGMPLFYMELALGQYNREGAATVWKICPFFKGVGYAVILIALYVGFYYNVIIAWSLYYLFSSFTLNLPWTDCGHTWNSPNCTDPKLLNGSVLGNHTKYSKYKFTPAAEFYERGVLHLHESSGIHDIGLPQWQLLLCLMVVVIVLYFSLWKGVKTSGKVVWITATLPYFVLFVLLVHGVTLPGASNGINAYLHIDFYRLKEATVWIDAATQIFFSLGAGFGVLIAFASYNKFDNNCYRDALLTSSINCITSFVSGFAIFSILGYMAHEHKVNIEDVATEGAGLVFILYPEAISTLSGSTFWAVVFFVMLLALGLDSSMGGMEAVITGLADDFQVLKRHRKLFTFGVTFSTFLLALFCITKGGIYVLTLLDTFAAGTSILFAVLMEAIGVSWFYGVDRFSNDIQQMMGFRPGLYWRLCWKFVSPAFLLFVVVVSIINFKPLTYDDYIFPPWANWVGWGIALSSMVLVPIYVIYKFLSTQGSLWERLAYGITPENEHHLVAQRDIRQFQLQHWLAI
Chain of 5-hydroxytryptamine receptor 1B (P28222 whole entry): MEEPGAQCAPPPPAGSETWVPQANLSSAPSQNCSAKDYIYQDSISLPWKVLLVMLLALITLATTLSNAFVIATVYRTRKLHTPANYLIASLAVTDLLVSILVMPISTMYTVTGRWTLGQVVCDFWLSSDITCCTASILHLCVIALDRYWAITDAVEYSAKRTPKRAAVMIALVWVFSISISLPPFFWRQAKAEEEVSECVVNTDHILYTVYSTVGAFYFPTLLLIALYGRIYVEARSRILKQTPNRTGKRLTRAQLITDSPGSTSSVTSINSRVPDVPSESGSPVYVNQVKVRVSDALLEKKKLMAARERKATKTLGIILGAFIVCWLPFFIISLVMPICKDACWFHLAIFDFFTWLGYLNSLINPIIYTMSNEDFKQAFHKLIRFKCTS

Regarding `CCCC(C(=O)c1ccc(Br)cc1)N1CCCC1` (stereo not given), the IC50 was 1050 nM in test [1]; above 10 µM in test [4]; 39.5 nM in [5]; above 10 µM in test [6]; above 10 µM in [7]; above 10 µM in [8]. The figures for the IC50 in test [9], in test [11] and in [12] were above 10 µM, above 10 µM and 83 nM, respectively. Besides, the Ki was found to be 386 nM in [2], 0.83 µM in test [3] and 51 nM in test [10].

For `CCC(CC(=O)c1ccc(C)cc1)N1CCCC1` (stereo not given), the inhibition constant (Ki) in [2] is above 10000 nM; in [3], above 10 µM; in test [10], above 10000 nM. The IC50 in [4], in test [6], in test [7], in test [8], in test [9] and in [11] was above 10 µM throughout.

In the case of `CCCC(C(=O)c1ccccc1C)N1CCCC1` (stereo not given), the IC50 was 2020 nM in test [1]; above 10 µM in test [4]; 63 nM in [5]; above 10 µM in test [6]; above 10 µM in test [7]; above 10 µM in test [8]. For the same molecule, the IC50 was above 10 µM in test [9], above 10 µM in [11] and 19.7 nM in test [12]. Moreover, the inhibitory constant (Ki) in test [2] was 425 nM; in test [3] it was 3.72 µM; in test [10] it was 59.7 nM.

For the molecule `CCCC(C(=O)c1ccc(O)cc1)N1CCCC1` (stereo not given), the values for the Ki in test [2], in [3] and in test [10] were 1290 nM, above 10 µM and 125 nM, respectively. The IC50 in test [4] was above 10 µM; in test [5] it was 49.7 nM; in [6], above 10 µM; in test [7] it was above 10 µM; in test [8], above 10 µM; in test [9], above 10 µM. Moreover, the half-maximal inhibitory concentration (IC50) in test [11] was above 10 µM; in [12], 86.7 nM.

Turning to `CCCC(C(=O)c1cccc(C)c1)N1CCCC1` (stereo not given), the values for the Ki in test [2], in test [3] and in test [10] were 216 nM, 5.9 µM and 51 nM, respectively. The half-inhibitory concentration (IC50) in test [4] is above 10 µM; in test [5] it was 62.9 nM; in test [6], above 10 µM; in test [7] it was above 10 µM; in test [8], above 10 µM; in test [9], above 10 µM. Moreover, the half-maximal inhibitory concentration (IC50) in test [11] is above 10 µM; in test [12], 9.4 nM.

In the case of `CCCC(C(=O)c1ccc(C(F)(F)F)cc1)N1CCCC1` (stereo not given), the IC50 was 1030 nM in test [1]; above 10 µM in test [4]; above 10 µM in [6]; above 10 µM in [7]; above 10 µM in test [8]; above 10 µM in [9]. In test [11], this molecule showed an IC50 above 10 µM. Besides, the results for the Ki in test [2], in [3] and in test [10] were above 10000 nM, 0.959 µM and above 10000 nM, respectively.

On to `CCCC(C(=O)c1ccc2ccccc2c1)N1CCCC1` (stereo not given), for which the IC50 in [1] was 46 nM; in [4] it was above 10 µM; in test [5] it was 40 nM; in test [6], above 10 µM; in test [7], above 10 µM; in test [8], above 10 µM. Moreover, the IC50 in [9] was above 10 µM; in test [11] it was above 10 µM; in test [12] it was 11.7 nM. The Ki in [2] came out at 136 nM; in [3], 0.0331 µM; in [10], 20.1 nM.

As for `CCCC(C(=O)c1ccc(-c2cccs2)cc1)N1CCCC1` (stereo not given), the 50% inhibitory concentration (IC50) was 1960 nM in test [1]; above 10 µM in test [4]; 539 nM in [5]; above 10 µM in test [6]; above 10 µM in test [7]; above 10 µM in test [8]. Also, the values for the IC50 in test [9], in test [11] and in [12] were above 10 µM, above 10 µM and 263 nM, respectively. Besides, the results for the Ki in [2], in test [3] and in test [10] were 370 nM, 3.32 µM and 460 nM, respectively.

In the case of `CCC[C@@H](C(=O)c1ccc(C)cc1)N1CCCC1`, the IC50 is 1070 nM in test [1]; above 10 µM in test [4]; 16.3 nM in test [5]; above 10 µM in [6]; above 10 µM in [7]; above 10 µM in test [8]. Further, the results for the half-maximal inhibitory concentration (IC50) in [9], in test [11] and in test [12] were above 10 µM, above 10 µM and 11.3 nM, respectively. For the same molecule, the Ki in test [2] came out at 109 nM; in test [3], 2.22 µM; in [10] it was 18.1 nM.

With `CCC(CC(=O)c1ccc(Cl)c(Cl)c1)N1CCCC1` (stereo not given), the IC50 was 1780 nM in test [1]; above 10 µM in test [4]; above 10000 nM in test [5]; above 10 µM in [6]; above 10 µM in [7]; above 10 µM in [8]. Besides, the half-maximal inhibitory concentration (IC50) in [9] and in test [11] was above 10 µM in each case. Further, the values for the Ki in test [2], in test [3] and in [10] were above 10000 nM, 3.9 µM and 8440 nM, respectively.

As for `CCCC(C(=O)c1ccc(NC(C)=O)cc1)N1CCCC1` (stereo not given), the inhibition constant (Ki) was 4000 nM in test [2], above 10 µM in test [3] and 30.2 nM in test [10]. The IC50 in test [4] was above 10 µM; in [5] it was 67.9 nM; in test [6], above 10 µM; in [7], above 10 µM; in [8], above 10 µM; in [9], above 10 µM. Besides, the IC50 in test [11] is above 10 µM; in [12] it was 317 nM.

For the molecule `CCCC(C(=O)c1ccc(OC)cc1)N1CCCC1` (stereo not given), the IC50 is 2430 nM in test [1]; above 10 µM in [4]; 283 nM in test [5]; above 10 µM in [6]; above 10 µM in [7]; above 10 µM in test [8]. Further, the IC50 was above 10 µM in [9], above 10 µM in test [11] and 235 nM in test [12]. The Ki in test [2] came to 2600 nM; in [3], 4.08 µM; in test [10] it was 329 nM.

As a reminder, the IC50 is the point on the concentration scale where inhibition reaches its midpoint. What is called Ki is the equilibrium dissociation constant of an inhibitor or competing ligand from its target. Read a high Ki as lower affinity.

(Values after ChEMBL document CHEMBL1138144 (J Med Chem, 2006).)
